Measurements gathered from unrelated publications.
Each line is one published result; the experiments were not run side by side.
Organism: Staphylococcus aureus
Read-out: microbial growth

Structure (SMILES) | method | strain | time | MIC
Cc1nn(-c2ccccc2)c2c1C(c1ccc([N+](=O)[O-])cc1)N(C(=O)c1ccncc1)N2 (centres unmarked) |  | MTCC96 | 24 h | 64 µg/mL
CN[C@@H]1[C@@H](O[C@H]2O[C@H](CO)[C@@H](N)[C@H](O)[C@H]2O)OC2C[C@@H](N)[C@@H](O[C@H]3[C@H](O)[C@@H](O)[C@H](N)C[C@@H]3N)OC2[C@@H]1O (some centres unmarked) |  |  | 24 h | 1.25 to 2.5 µM
CC(O)CSc1nnc(-c2cc3ccccc3o2)n1-c1ccccc1 (centres unmarked) |  |  |  | 2500 µg/mL
CC(C)(C)OC(=O)N1CCN(c2cc(C(=O)NCC(=O)O)ccc2NC(=O)c2cc(Br)c(Br)[nH]2)CC1 | broth dilution | ATCC29213 |  | > 32 µg/mL
CC(O)CSc1nnc(COc2ccc(Cl)cc2Br)n1-c1ccccc1 (centres unmarked) |  |  |  | 12000 µg/mL
COc1ccc(C2c3c(C)nn(-c4ccccc4)c3NN2C(=O)c2ccncc2)cc1 (centres unmarked) |  | MTCC96 | 24 h | 64 µg/mL
C[C@@H]1O[C@@H](OC[C@H]2O[C@@H](Oc3cc(O)c4c(c3)O[C@H](c3ccc(O)cc3)CC4=O)[C@H](O)[C@@H](O)[C@@H]2O)[C@H](O)[C@H](O)[C@H]1O | broth dilution |  | 16 h | > 250 µg/mL
CC(C)NCC(COc1cccc2ccccc12)OC(=O)C=Cc1ccc(O)c(O)c1 (centres unmarked) | broth dilution | FDA209 |  | 32 µg/mL
O=C(O)c1cn(C2CC2)c2cc(N3CCNCC3)c(F)cc2c1=O |  | MTCC96 | 24 h | 0.12 µg/mL
O=C(OC[C@H]1O[C@@H](OC(=O)c2cc(O)c(O)c(O)c2)[C@H](OC(=O)c2cc(O)c(O)c(O)c2)[C@@H](OC(=O)c2cc(O)c(O)c(O)c2)[C@@H]1OC(=O)c1cc(O)c(O)c(O)c1)c1cc(O)c(O)c(O)c1 | broth dilution |  | 16 h | 100 µg/mL
CC1(C)S[C@@H]2[C@H](NC(=O)[C@H](N)c3ccccc3)C(=O)N2[C@H]1C(=O)O |  |  | 24 h | < 1.25 µM
CC1(C)S[C@@H]2[C@H](NC(=O)[C@H](N)c3ccccc3)C(=O)N2[C@H]1C(=O)O | broth dilution | FDA209 |  | 4 µg/mL
Cl.N[C@@H]1CCN(c2cc(C(=O)NCC(=O)O)ccc2NC(=O)c2cc(Br)c(Br)[nH]2)C1 | broth dilution | ATCC29213 |  | > 32 µg/mL
Cc1ccccc1NC(=O)C=Cc1ccc(O)c(O)c1 | broth dilution | FDA209 |  | 8 µg/mL
CC(C)(C)OC(=O)N[C@H]1CCN(c2cc(C(=O)NCC(=O)O)ccc2NC(=O)c2cc(Br)c(Br)[nH]2)C1 | broth dilution | ATCC29213 |  | > 32 µg/mL
Cc1ccc(-c2nnc(SCC(C)O)n2-c2ccccc2)cc1 (centres unmarked) |  |  |  | 3500 µg/mL
Cc1[nH]c(C(=O)Nc2ccc(C(=O)NCC(=O)O)cc2N2CC[C@H](N)C2)c(Cl)c1Cl.Cl | broth dilution | ATCC29213 |  | > 32 µg/mL
Cc1nn(-c2ccccc2)c2c1C(c1ccc(O)cc1)N(C(=O)c1ccncc1)N2 (centres unmarked) |  | MTCC96 | 24 h | > 100 µg/mL
Cc1[nH]c(C(=O)Nc2ccc(C(=O)NCC(=O)O)cc2N2CC[C@H](NC(=O)OC(C)(C)C)C2)c(Cl)c1Cl | broth dilution | ATCC29213 |  | > 32 µg/mL
COc1cc(Cc2cnc(N)nc2N)cc(OC)c1OC | broth dilution | FDA209 |  | 16 µg/mL
CO[C@@H]1[C@@H](OC(N)=O)[C@@H](O)[C@H](Oc2ccc3c(O)c(NC(=O)c4ccc(O)c(CC=C(C)C)c4)c(=O)oc3c2C)OC1(C)C | broth dilution | ATCC29213 |  | 0.25 µg/mL
C=C/C=C(\C)CC[C@@H]1C[C@@H](O)CC(=O)O1 | broth dilution | ATCC6538P |  | 256 µg/mL
Cc1[nH]c(C(=O)Nc2ccc(C(=O)NCc3n[nH]c(=O)o3)cc2N2CCNCC2)c(Cl)c1Cl.Cl | broth dilution | ATCC29213 |  | > 32 µg/mL
Cc1nn(-c2ccccc2)c2c1C(c1ccc(Cl)cc1)N(C(=O)c1ccncc1)N2 (centres unmarked) |  | MTCC96 | 24 h | > 100 µg/mL
CN[C@H](CC(C)C)C(=O)N[C@H]1C(=O)N[C@@H](CC(N)=O)C(=O)N[C@H]2C(=O)N[C@H]3C(=O)N[C@H](C(=O)N[C@H](C(=O)O)c4cc(O)cc(O)c4-c4cc3ccc4O)[C@H](O)c3ccc(c(Cl)c3)Oc3cc2cc(c3O[C@@H]2O[C@H](CO)[C@@H](O)[C@H](O)[C@H]2O[C@H]2C[C@](C)(N)[C@H](O)[C@H](C)O2)Oc2ccc(cc2Cl)[C@H]1O |  | ATCC29213 MSSA |  | 0.67 µM
Nc1ccccc1OC(=O)C=Cc1ccc(O)c(O)c1 | broth dilution | FDA209 |  | 8 µg/mL
